# Assay results pooled from the literature.
# Each line is one published result; the experiments were not run side by side.
# Matrix: plasma
# Route: oral
SMILES,species,dose,bioavailability [%]
CC1(CN)CCN(c2cnc3c(Sc4ccncc4Cl)n[nH]c3n2)CC1,male Sprague-Dawley rat,10 mg/kg,42.5
N#C[C@@]12C[C@@H]1[C@@H](n1cnc3c(N[C@@H](C4CCC4)C4CC4)nc(I)nc31)[C@H](O)[C@@H]2O,male Wistar rat,1 mg/kg,7.18
CC(=O)CC(=O)C1CC(C)C(=O)C1=O (stereo not shown),male Sprague-Dawley rat,100 mg/kg,100
CC(/C=C/C=C(\C)C(=O)O)=C\C=C\C=C(C)\C=C\C=C(/C)C(=O)O,female Wistar rat,20 mg/kg,55 to 66
O=C(C=Cc1ccccc1)Nc1cc(-c2ccnc(N3CCC(O)CC3)c2)ccn1,female Sprague-Dawley rat,50 mg/kg,~38.5
CN1Cc2c(N)cccc2C(=O)N1C1CCC(=O)NC1=O (stereo not shown),male Sprague-Dawley rat,3 mg/kg,82.5
CC(=Nc1ccc(N=Cc2cnccn2)cc1)N(C)C,male Sprague-Dawley rat,200 mg/kg,12
Cc1c(C(=O)O)ccc2c3n(nc12)[C@@H]1[C@H](C3)N(CC2CC2)[C@@]2(C(=O)Nc3cc(Cl)ccc32)[C@H]1c1cccc(Cl)c1F,male rat,2 mg/kg,55
O=C1CC[C@H](N2Cc3cc(N4CCN(CC5CCN(c6ccc([C@@H]7c8ccc(O)cc8CC[C@@H]7c7ccccc7)cc6)CC5)CC4)ccc3C2=O)C(=O)N1,female Sprague-Dawley rat,20 mg/kg,24.2
Nc1ccc(/C=C/C(=O)NCc2cc3cc(-c4ccc(C(=O)N5CCC(F)(F)CC5)cc4)cc(-c4ccc(F)cc4)c3o2)cn1,rat,3 mg/kg,19.6
